Assay results taken from ChEMBL document CHEMBL1649311, “A clinical isolate of Candida albicans with mutations in ERG11 (encoding sterol 14alpha-demethylase) and ERG5 (encoding C22 desaturase) is cross resistant to azoles and amphotericin B” (2010).
Converted amounts (≈) assume the structure as drawn.

How the values were obtained:
Candida albicans [1] = assay: Antifungal activity against Candida albicans isolate 108 harboring erg11 and erg5 double mutant after 48 hrs by broth microdilution method; type: functional; conditions: isolate 108, 48 h
Outline: (§1)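 CLSI M27-A2 broth dilution in RPMI 1640 buffered with 0.165 M MOPS (pH 7), 37°C, for azoles (fluconazole, voriconazole, itraconazole, ketoconazole, clotrimazole). For amphotericin B, the MIC is the lowest concentration with complete growth inhibition.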

Candida albicans [2] = assay: Effect on sterol composition in Candida albicans isolate 14 expressing wild type erg11 and erg5 assessed as lanosterol level after 2 hrs by gas chromatography; type: functional
Candida albicans [3] = assay: Effect on sterol composition in Candida albicans isolate 108 harboring erg11 and erg5 double mutant assessed as lanosterol level after 2 hrs by gas chromatography; type: functional; design: concentration or dose not given beside the values
Candida albicans [4] = assay: Antifungal activity against Candida albicans isolate 177 after 48 hrs by broth microdilution method; type: functional; conditions: isolate 177, 48 h; outline: as §1
Candida albicans [5] = assay: Antifungal activity against Candida albicans isolate 14 after 48 hrs by broth microdilution method; type: functional; conditions: isolate 14, 48 h; outline: as §1
Candida albicans [6] = assay: Effect on sterol composition in Candida albicans isolate 14 expressing wild type erg11 and erg5 assessed as obtusifoliol level after 2 hrs by gas chromatography; type: functional; design: concentration or dose not given beside the values
Candida albicans [7] = assay: Antifungal activity against Candida albicans isolate 14 after 48 hrs by broth microdilution method in presence of 10 uM of efflux pump inhibitor FK506; type: functional; conditions: isolate 14, 48 h
Outline: (§2)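 Doubling dilutions of azole with a fixed 10 μM FK506 in microtiter wells in MOPS-buffered RPMI 1640 (pH 7). Read visually after 48 h at 37°C. The MIC is the lowest azole concentration giving at least 80% growth inhibition versus control wells.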

Candida albicans [8] = assay: Antifungal activity against Candida albicans isolate 108 harboring erg11 and erg5 double mutant after 48 hrs by broth microdilution method in presence of 10 uM of efflux pump inhibitor FK506; type: functional; conditions: isolate 108, 48 h
Outline: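 C. albicans clinical isolate grown in RPMI 1640 buffered with 0.165 M MOPS (pH 7). Azole MICs by CLSI M27-A2 broth microdilution, with doubling drug dilutions plus a fixed 10 μM FK506. Plates incubated 48 h at 37°C and read visually. MIC taken as the lowest azole concentration giving at least 80% growth inhibition versus control wells.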

Candida albicans [9] = assay: Antifungal activity against Candida albicans isolate 6 after 48 hrs by broth microdilution method; type: functional; conditions: isolate 6, 48 h; outline: as §1
Candida albicans [10] = assay: Antifungal activity against Candida albicans isolate 6 after 48 hrs by broth microdilution method in presence of 10 uM of efflux pump inhibitor FK506; type: functional; outline: as §2
Candida albicans [11] = assay: Effect on sterol composition in Candida albicans isolate 108 harboring erg11 and erg5 double mutant eburicol level after 2 hrs by gas chromatography; type: functional; design: concentration or dose not given beside the values
Candida albicans [12] = assay: Effect on sterol composition in Candida albicans isolate 108 harboring erg11 and erg5 double mutant assessed as zymosterol level after 2 hrs by gas chromatography; type: functional
Candida albicans [13] = assay: Effect on sterol composition in Candida albicans isolate 14 expressing wild type erg11 and erg5 assessed as eburicol level after 2 hrs by gas chromatography; type: functional
Candida albicans [14] = assay: Effect on sterol composition in Candida albicans isolate 14 expressing wild type erg11 and erg5 assessed as ergosterol level after 2 hrs by gas chromatography; type: functional; design: concentration or dose not given beside the values
Candida albicans [15] = assay: Effect on sterol composition in Candida albicans isolate 108 harboring erg11 and erg5 double mutant assessed as 14alpha-Methylfecosterol level after 2 hrs by gas chromatography; type: functional
Candida albicans [16] = assay: Effect on sterol composition in Candida albicans isolate 14 expressing wild type erg11 and erg5 assessed as 14 -Methylergosta-8,24(28)-dien-3beta,6alpha-diol level after 2 hrs by gas chromatography; type: functional; design: concentration or dose not given beside the values
Candida albicans [17] = assay: Effect on sterol composition in Candida albicans isolate 108 harboring erg11 and erg5 double mutant assessed as 4,14alpha-Dimethylcholesta-8,24-dienol level after 2 hrs by gas chromatography; type: functional
Candida albicans [18] = assay: Effect on sterol composition in Candida albicans isolate 108 harboring erg11 and erg5 double mutant assessed as ergosta 5,7-dienol level after 2 hrs by gas chromatography; type: functional; design: concentration or dose not given beside the values
Candida albicans [19] = assay: Antifungal activity against Candida albicans isolate 177 after 48 hrs by broth microdilution method in presence of 10 uM of efflux pump inhibitor FK506; type: functional; conditions: isolate 177, 48 h; outline: as §2
Candida albicans [20] = assay: Effect on sterol composition in Candida albicans isolate 108 harboring erg11 and erg5 double mutant assessed as obtusifoliol level after 2 hrs by gas chromatography; type: functional; design: concentration or dose not given beside the values
Candida albicans [21] = assay: Effect on sterol composition in Candida albicans isolate 108 harboring erg11 and erg5 double mutant assessed as 14 -Methylergosta-8,24(28)-dien-3beta,6alpha-diol level after 2 hrs by gas chromatography; type: functional
Candida albicans [22] = assay: Effect on sterol composition in Candida albicans isolate 108 harboring erg11 and erg5 double mutant assessed as 4,4-Dimethylcholesta-8,14,24-trienol level after 2 hrs by gas chromatography; type: functional
Candida albicans [23] = assay: Ratio of MIC for Candida albicans isolate 108 harboring erg11 and erg5 double mutant to MIC for Candida albicans isolate 177 expressing wild type erg11 and erg 5 enzyme; type: functional
Candida albicans [24] = assay: Ratio of MIC for Candida albicans isolate 108 harboring erg11 and erg5 double mutant to MIC for Candida albicans isolate14 expressing wild type erg11 and erg 5 enzyme; type: functional
Candida albicans [25] = assay: Antifungal activity against Candida albicans isolate 6 after 48 hrs by Etest; conditions: isolate 6, 48 h
Candida albicans [26] = assay: microbe, parasite or virus in culture; conditions: isolate 177, 48 h
Candida albicans [27] = assay: Antifungal activity against Candida albicans isolate 108 harboring erg11 and erg5 double mutant after 48 hrs by Etest; type: functional; conditions: isolate 108, 48 h
Candida albicans [28] = assay: Antifungal activity against Candida albicans isolate 14 after 48 hrs by Etest; conditions: isolate 14, 48 h
Candida albicans [29] = assay: Ratio of MIC for Candida albicans isolate 108 harboring erg11 and erg5 double mutant to MIC for Candida albicans isolate 6 expressing wild type erg11 and erg 5 enzyme; type: functional

OC(Cn1cncn1)(Cn1cncn1)c1ccc(F)cc1F [FLUCONAZOLE]
MIC (Candida albicans [1]): 64 µg/mL (≈ 209 µM) | Activity (Candida albicans [2]): 25% | Activity (Candida albicans [3]): 25.7% | MIC (Candida albicans [4]): 256 µg/mL (≈ 836 µM) | MIC (Candida albicans [5]): 1 µg/mL (≈ 3.27 µM) | Activity (Candida albicans [6]): 25% | MIC (Candida albicans [7]): 1 µg/mL | MIC (Candida albicans [8]): 16 µg/mL | MIC (Candida albicans [9]): 256 µg/mL (≈ 836 µM) | Activity (Candida albicans [10]): 1 µg/mL | Activity (Candida albicans [11]): 0.9% | Activity (Candida albicans [12]): 1.4% | Activity (Candida albicans [13]): 4.1% | Activity (Candida albicans [14]): 45.5% | Activity (Candida albicans [15]): 9.4% | Activity (Candida albicans [16]): 25.4% | Activity (Candida albicans [17]): 5.5% | Activity (Candida albicans [18]): 57.1% | MIC (Candida albicans [19]): 0.5 µg/mL | Activity (Candida albicans [20]): 25.7%

Clc1ccccc1C(c1ccccc1)(c1ccccc1)n1ccnc1 [CLOTRIMAZOLE]
MIC (Candida albicans [1]): 2 µg/mL (≈ 5.8 µM) | Activity (Candida albicans [2]): 35% | Activity (Candida albicans [3]): 16.4% | MIC (Candida albicans [4]): 1 µg/mL (≈ 2.9 µM) | MIC (Candida albicans [5]): 0.0625 µg/mL (≈ 0.181 µM) | Activity (Candida albicans [6]): 35% | MIC (Candida albicans [9]): 1 µg/mL (≈ 2.9 µM) | Activity (Candida albicans [11]): 8.2% | Activity (Candida albicans [21]): 32.8% | Activity (Candida albicans [14]): 30% | Activity (Candida albicans [16]): 35% | Activity (Candida albicans [18]): 42.6% | Activity (Candida albicans [20]): 16.4%

CCC(C)n1ncn(-c2ccc(N3CCN(c4ccc(OCC5COC(Cn6cncn6)(c6ccc(Cl)cc6Cl)O5)cc4)CC3)cc2)c1=O (stereo unspecified) [ITRACONAZOLE]
MIC (Candida albicans [1]): 2 µg/mL (≈ 2.83 µM) | Activity (Candida albicans [2]): 29% | Activity (Candida albicans [3]): 16.7% | MIC (Candida albicans [4]): 16 µg/mL (≈ 22.7 µM) | MIC (Candida albicans [5]): 0.0625 µg/mL (≈ 0.0886 µM) | Activity (Candida albicans [6]): 29% | MIC (Candida albicans [9]): 16 µg/mL (≈ 22.7 µM) | Activity (Candida albicans [11]): 8.3% | Activity (Candida albicans [21]): 50% | Activity (Candida albicans [14]): 33% | Activity (Candida albicans [16]): 38% | Activity (Candida albicans [18]): 25% | Activity (Candida albicans [20]): 16.7%

C[C@@H](c1ncncc1F)[C@](O)(Cn1cncn1)c1ccc(F)cc1F [VORICONAZOLE]
MIC (Candida albicans [1]): 8 µg/mL (≈ 22.9 µM) | Activity (Candida albicans [2]): 24.1% | Activity (Candida albicans [3]): 29.5% | MIC (Candida albicans [4]): 16 µg/mL (≈ 45.8 µM) | MIC (Candida albicans [5]): 0.0625 µg/mL (≈ 0.179 µM) | Activity (Candida albicans [6]): 24.1% | MIC (Candida albicans [7]): < 0.0625 µg/mL | MIC (Candida albicans [8]): 4 µg/mL | MIC (Candida albicans [9]): 16 µg/mL (≈ 45.8 µM) | MIC (Candida albicans [10]; Candida albicans, isolate 6, 48 h): < 0.0625 µg/mL | Activity (Candida albicans [11]): 9.4% | Activity (Candida albicans [21]): 10.4% | Activity (Candida albicans [14]): 47.3% | Activity (Candida albicans [15]): 12.7% | Activity (Candida albicans [22]): 3.4% | Activity (Candida albicans [16]): 28.6% | Activity (Candida albicans [17]): 7.2% | Activity (Candida albicans [18]): 27.4% | MIC (Candida albicans [19]): < 0.0625 µg/mL | Activity (Candida albicans [20]): 29.5%

C[C@@H]1[C@H](O)[C@@H](C)/C=C/C=C/C=C/C=C/C=C/C=C/C=C/[C@H](O[C@@H]2O[C@H](C)[C@@H](O)[C@H](N)[C@@H]2O)C[C@@H]2O[C@](O)(C[C@@H](O)C[C@@H](O)[C@H](O)CC[C@@H](O)C[C@@H](O)CC(=O)O[C@H]1C)C[C@H](O)[C@H]2C(=O)O [AMPHOTERICIN B]
Ratio (Candida albicans [23]): 8 | Ratio (Candida albicans [24]): 8 | MIC (Candida albicans [25]): 0.25 µg/mL (≈ 0.271 µM) | MIC (Candida albicans [26]): 0.25 µg/mL (≈ 0.271 µM) | MIC (Candida albicans [27]): 4 µg/mL (≈ 4.33 µM) | MIC (Candida albicans [28]): 0.25 µg/mL (≈ 0.271 µM) | Ratio (Candida albicans [29]): 8

CC(=O)N1CCN(c2ccc(OCC3COC(Cn4ccnc4)(c4ccc(Cl)cc4Cl)O3)cc2)CC1 (stereo unspecified) [KETOCONAZOLE]
MIC (Candida albicans [1]): 1 µg/mL (≈ 1.88 µM) | Activity (Candida albicans [2]): 26.4% | Activity (Candida albicans [3]): 20.3% | MIC (Candida albicans [4]): 16 µg/mL (≈ 30.1 µM) | MIC (Candida albicans [5]): 0.0625 µg/mL (≈ 0.118 µM) | Activity (Candida albicans [6]): 26.4% | MIC (Candida albicans [9]): 16 µg/mL (≈ 30.1 µM) | Activity (Candida albicans [11]): 10.2% | Activity (Candida albicans [21]): 45.1% | Activity (Candida albicans [14]): 36.4% | Activity (Candida albicans [16]): 37.2% | Activity (Candida albicans [18]): 24.4% | Activity (Candida albicans [20]): 20.3%
